Data published in ChEMBL document CHEMBL4118144, “Design, Synthesis, and Testing of Potent, Selective Hepsin Inhibitors via Application of an Automated Closed-Loop Optimization Platform” (J Med Chem, 2018).
Active and inactive are the calls of the source. No cut-off for these calls is given here.

What was measured:
[1] = biological target: T1, Trypsin (Homo sapiens) (UniProt P07477+P07478+P35030); test: Inhibition of human trypsin using Z-Gly-Pro-Arg-AMC as substrate at 10 uM after 60 mins by fluorescence spectrophotometric method relative to control; assay type: protein assay
Procedure, shortened: (§1)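 Panel of ten serine proteases; percent inhibition read at compound concentrations of 1 µM and 10 µM, each value the mean of 2 experiments.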

[2] = biological target: Urokinase-type plasminogen activator (Homo sapiens, UniProt P00749); test: Inhibition of recombinant C-terminal His10-tagged human uPA (M1 to L431 residues) expressed in mouse NS0 cells using Z-GGR-AMC as substrate after 15 mins by manual fluorescence assay
[3] = Half life in human liver microsomes at 3 uM preincubated for 5 mins followed by NADPH addition by LC-MS/MS analysis; assay type: ADME, microsome
[4] = biological target: T2, Serine protease hepsin (Homo sapiens, UniProt P05981); test: Inhibition of doxycycline induced Hepsin in human MCF10A cells assessed as prevention in loss of HAI-1 level at 10 uM preincubated for 30 mins followed by doxycycline addition measured after 6 hrs by Immunoblot assay; assay type: cell-based
T2 sequence (P05981 1-162 limits assumed): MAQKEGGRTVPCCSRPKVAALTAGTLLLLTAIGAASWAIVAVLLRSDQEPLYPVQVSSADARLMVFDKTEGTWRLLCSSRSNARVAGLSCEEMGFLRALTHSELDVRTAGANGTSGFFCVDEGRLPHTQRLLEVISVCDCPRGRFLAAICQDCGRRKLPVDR
T2 sequence (P05981 163-417 limits assumed): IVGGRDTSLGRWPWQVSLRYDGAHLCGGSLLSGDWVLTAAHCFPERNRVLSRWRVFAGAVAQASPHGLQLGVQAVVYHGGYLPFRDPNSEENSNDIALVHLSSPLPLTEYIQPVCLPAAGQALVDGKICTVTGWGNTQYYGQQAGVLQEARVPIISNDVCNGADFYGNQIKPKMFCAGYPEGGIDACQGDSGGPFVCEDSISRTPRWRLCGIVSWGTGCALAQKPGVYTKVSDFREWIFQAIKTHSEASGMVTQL
Procedure, shortened: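 MCF10A-Indu20-hepsin cells (Dox-inducible hepsin) pretreated 30 min with compound or DMSO, then hepsin induced with 100 ng/mL doxycycline for 6 h; HAI-1 protein scored by immunoblot.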

[5] = biological target: T3, Neutrophil elastase (Homo sapiens) (UniProt P08246); test: Inhibition of human ELA2 using N-MeOSuc-Ala-Ala-Pro-Val-pNA as substrate at 10 uM after 60 mins by spectrophotometric method relative to control; procedure, shortened: as §1
T3 sequence (whole entry): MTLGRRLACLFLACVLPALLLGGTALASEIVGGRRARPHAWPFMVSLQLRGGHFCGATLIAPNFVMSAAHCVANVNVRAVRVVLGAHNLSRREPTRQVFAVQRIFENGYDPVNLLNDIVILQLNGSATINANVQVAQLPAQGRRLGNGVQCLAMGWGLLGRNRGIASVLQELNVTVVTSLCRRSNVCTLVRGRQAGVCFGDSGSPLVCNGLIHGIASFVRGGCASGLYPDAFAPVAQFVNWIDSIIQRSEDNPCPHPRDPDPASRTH

[6] = biological target: T2, Serine protease hepsin; test: Inhibition of hepsin-mediated conversion of Pro-HGF into active form in human Hs578T cells assessed as decrease in MET phosphorylation at 1 to 10 uM preincubated for 30 mins followed by recombinant human pro-HGF addition measured after 30 mins by immunoblot method; assay type: cell-based
Procedure, shortened: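 Hs578T or HCC1937 breast cells incubated with DMSO or inhibitor, then 50 ng/mL recombinant human Pro-HGF added; MET pathway activation (phospho-MET) assessed by immunoblotting.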

[7] = biological target: T4, Hepatocyte growth factor activator serine protease (Homo sapiens) (UniProt Q04756); test: Inhibition of C-terminal 10-His tagged recombinant human HGFA (Gln36 to Ser655 residues) expressed in mouse […] cells 1 uM after 15 mins by fluorescence assay relative to control; assay type: cell-based
T4 sequence (whole entry): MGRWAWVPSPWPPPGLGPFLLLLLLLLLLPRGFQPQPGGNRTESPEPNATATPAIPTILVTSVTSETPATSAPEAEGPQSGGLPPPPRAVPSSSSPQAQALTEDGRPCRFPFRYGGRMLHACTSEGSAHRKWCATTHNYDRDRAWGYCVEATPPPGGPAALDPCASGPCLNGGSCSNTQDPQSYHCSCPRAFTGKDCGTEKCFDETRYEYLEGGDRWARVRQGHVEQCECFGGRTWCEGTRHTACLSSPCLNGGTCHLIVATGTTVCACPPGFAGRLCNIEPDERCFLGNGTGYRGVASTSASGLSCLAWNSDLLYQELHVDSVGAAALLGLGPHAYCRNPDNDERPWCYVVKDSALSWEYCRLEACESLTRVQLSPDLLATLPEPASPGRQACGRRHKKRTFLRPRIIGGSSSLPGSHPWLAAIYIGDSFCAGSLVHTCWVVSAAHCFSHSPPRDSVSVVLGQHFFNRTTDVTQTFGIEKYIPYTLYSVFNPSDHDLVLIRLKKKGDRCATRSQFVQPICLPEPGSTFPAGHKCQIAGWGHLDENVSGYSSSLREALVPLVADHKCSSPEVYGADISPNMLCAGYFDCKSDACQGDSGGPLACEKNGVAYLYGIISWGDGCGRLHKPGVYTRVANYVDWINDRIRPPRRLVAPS

[8] = biological target: T5, Cathepsin G (Homo sapiens) (UniProt P08311); test: Inhibition of human cathepsin G using Suc-Ala-Ala-Pro-Phe-AMC as substrate at 10 uM after 30 mins by fluorescence spectrophotometric method relative to control; procedure, shortened: as §1
T5 sequence (whole entry): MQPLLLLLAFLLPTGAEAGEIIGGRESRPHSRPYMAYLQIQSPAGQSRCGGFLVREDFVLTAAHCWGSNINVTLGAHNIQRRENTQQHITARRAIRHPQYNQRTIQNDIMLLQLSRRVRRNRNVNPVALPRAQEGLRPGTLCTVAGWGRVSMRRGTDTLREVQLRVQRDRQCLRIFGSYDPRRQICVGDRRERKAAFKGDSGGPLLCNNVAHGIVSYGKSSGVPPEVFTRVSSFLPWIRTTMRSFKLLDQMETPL

[9] = biological target: T6, Chymase (Homo sapiens) (UniProt P23946); test: Inhibition of human chymase using Suc-Ala-Ala-Pro-Phe-AMC as substrate at 1 uM after 120 mins by fluorescence spectrophotometric method relative to control; procedure, shortened: as §1
T6 sequence (whole entry): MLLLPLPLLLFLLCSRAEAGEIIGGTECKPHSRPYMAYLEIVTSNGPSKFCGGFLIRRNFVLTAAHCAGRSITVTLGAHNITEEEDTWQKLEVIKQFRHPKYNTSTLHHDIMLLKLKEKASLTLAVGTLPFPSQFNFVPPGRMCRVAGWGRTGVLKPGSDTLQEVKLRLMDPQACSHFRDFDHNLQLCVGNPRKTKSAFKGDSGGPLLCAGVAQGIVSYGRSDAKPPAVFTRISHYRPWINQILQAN

[10] = biological target: T1, Trypsin (Homo sapiens); test: Inhibition of human trypsin using Z-Gly-Pro-Arg-AMC as substrate at 1 uM after 60 mins by fluorescence spectrophotometric method relative to control; assay type: protein assay; procedure, shortened: as §1
[11] = biological target: T3, Neutrophil elastase (Homo sapiens); test: Inhibition of elastase (unknown origin) at 10 uM relative to control; procedure, shortened: as §1

| Structure (SMILES) | inhibition [1] [%] | IC50 [2] [µM] | half-life at 3 µM [3] [min] | inhibition [4] | inhibition [5] [%] | inhibition [6] | inhibition [7] [%] | inhibition [8] [%] | inhibition [9] [%] | inhibition [10] [%] | inhibition [11] [%] |
| --- | --- | --- | --- | --- | --- | --- | --- | --- | --- | --- | --- |
| Cc1ccc(S(=O)(=O)N[C@@H](C(=O)Nc2ccc(C(=N)N)cc2)C2CCCCC2)cc1 | 96 | 10 to 1950 | 89 | inactive | < 10 | Active | 18 | < 10 | < 10 | 83 | < 10 |
| Cc1ccc(S(=O)(=O)N[C@@H](C(=O)Nc2ccc(C(=N)N)cc2)c2ccccc2)cc1 | 93 | 140 | 53 | Active | < 10 | Active | 16 | < 10 | < 10 | 54 | < 10 |
| N=C(N)c1ccc(NC(=O)[C@H](NS(=O)(=O)c2ccc(F)cc2)C2CCCCC2)cc1 | 97 | 280 | 16 | inactive | < 10 | Active | 10 | < 10 | < 10 | 77 | < 10 |
